Experimental data published in ChEMBL document CHEMBL1250515, “4-(3-Halo/amino-4,5-dimethoxyphenyl)-5-aryloxazoles and -N-methylimidazoles that are cytotoxic against combretastatin A resistant tumor cells and vascular disrupting in a cisplatin resistant germ cell tumor model” (J Med Chem, 2010).
Active and inactive are the calls of the source. The calls are words filed in the database; no cut-off is given here.

Key:
[1] = test system: HT-29; test: Cytotoxicity against human HT-29 cells after 72 hrs by MTT assay; type: functional, cell-based; conditions: HT-29, 72 h
In short: (§1)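 MTT read-out. HL-60 seeded at 5 × 10⁵/mL and adherent lines at 5 × 10⁴/mL, precultured 24 h, then exposed to compounds for 72 h at 37 °C, 5% CO₂. MTT final 0.05% (HL-60, 518A2) or 0.1% (others), 2 h. Formazan dissolved in SDS/DMSO/acetic acid; A570 minus A630. Quadruplicates; viability relative to controls; IC50 from four-parameter Hill fit.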

[2] = Cytotoxicity against human multidrug-resistant MCF7/Topo cells after 72 hrs by MTT assay; type: functional, cell-based; in short: as §1
[3] = test system: HL-60; test: Cytotoxicity against human HL60 cells after 72 hrs by MTT assay; type: functional, cell-based; conditions: HL-60, 72 h; in short: as §1
[4] = Cytotoxicity against human 518A2 cells after 72 hrs by MTT assay; type: functional, cell-based; conditions: 518A2, 72 h; in short: as §1
[5] = Cytotoxicity against human vinblastine-resistant KBV1 cells after 72 hrs by MTT assay; type: functional, cell-based; conditions: KB-V1, 72 h; in short: as §1
[6] = test system: 1411HP; test: Antitumor activity against human 1411HP cells xenografted in mouse assessed as intratumoral hemorrhage at 30 mg/kg, ip after 24 hrs; type: functional, organism-based; design: dose 30 mg/kg
In short: (§2)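 Mice carried subcutaneous left-flank xenografts from 10 million 1411HP cells in 150 μL PBS. After 4 weeks, two mice with tumors of ~1 cm³ received a single ip dose of 30 mg/kg. Tumors were inspected for swelling and hemorrhage after 24 h. Body weight was recorded twice weekly, and daily during therapy.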

[7] = test system: 518A2; test: Induction of apoptosis in human 518A2 cells assessed as ROS production at 50 uM after 24 hrs by NBT reduction assay relative to control; type: functional
[8] = test system: 1411HP; test: Antitumor activity against human 1411HP cells xenografted in mouse assessed as tumor regression at 20 mg/kg, ip qd for 2 days; type: functional, organism-based; design: dose 20 mg/kg
In short: (§3)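 Subcutaneous flank xenografts were grown from 10 million 1411HP cells in 150 μL PBS. Two mice with tumors of ~2.5 cm³ were dosed ip at 20 mg/kg on 2 consecutive days. Tumor volume was measured by caliper as a² × b × 0.5. Body weight was recorded twice weekly, and daily during therapy.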

[9] = test system: Mus musculus; test: Toxicity in human 1411HP cells xenografted mouse assessed as body weight change at 20 mg/kg, ip administered on day 16/17 and 35/36; type: organism-based; design: dose 20 mg/kg, route intraperitoneal; conditions: in vivo
[10] = test system: HL-60; test: Induction of apoptosis in human HL60 cells assessed as ROS production at 50 uM after 24 hrs by NBT reduction assay relative to control; type: functional
[11] = Cytotoxicity against human H12.1 cells after 96 hrs by SRB assay; type: functional, cell-based
In short: (§4)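 Germ cell tumor lines seeded on day 0 at densities ensuring exponential growth, exposed from day 1 to drug at 0.001–10 μM in medium. Surviving cells relative to untreated controls read on day 5 by sulforhodamine B colorimetric assay (96 h exposure). IC50 from four-parameter Hill fit of concentration-response curves.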

[12] = test system: Mus musculus; test: Toxicity in human 1411HP cells xenografted mouse at 20 mg/kg, ip administered on day 16/17 and 35/36; type: organism-based; design: dose 20 mg/kg, route intraperitoneal; conditions: in vivo
[13] = test system: 518A2; test: Induction of apoptosis in human 518A2 cells assessed as intact mitochondria at 5 uM after 72 hrs relative to control; type: functional
[14] = Cytotoxicity against human cisplatin-resistant 1411HP cells after 96 hrs by SRB assay; type: functional, cell-based; in short: as §4
[15] = test system: Mus musculus; test: Toxicity in human 1411HP cells xenografted mouse at 30 mg/kg, ip; type: organism-based; design: dose 30 mg/kg, route intraperitoneal; conditions: in vivo; in short: as §2
[16] = test system: 1411HP; test: Antitumor activity against human 1411HP cells xenografted in mouse assessed as prolonged periods of stabilization at 20 mg/kg, ip administered on day 16/17 and 35/36; type: functional, organism-based; design: dose 20 mg/kg
[17] = test system: Mus musculus; test: Toxicity in human 1411HP cells xenografted mouse at 20 mg/kg, ip qd for 2 days; type: organism-based; design: dose 20 mg/kg, route intraperitoneal; in short: as §3
[18] = test system: 1411HP; test: Antitumor activity against human 1411HP cells xenografted in mouse assessed as slow regrowth of tumor at 20 mg/kg, ip qd for 2 days; type: functional, organism-based; design: dose 20 mg/kg; in short: as §3
[19] = test system: 1411HP; test: Antitumor activity against human 1411HP cells xenografted in mouse assessed as tumor regression at 20 mg/kg, ip administered on day 16/17 and 35/36; type: functional, organism-based; design: dose 20 mg/kg
[20] = Inhibition of tubulin polymerization by fluorescence-based assay; conditions: TDE = time-dependent effect
In short: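 Purified tubulin polymerization kit, fluorescence-based; polymerization followed as relative fluorescence units at excitation 360 nm and emission 465 nm. Compounds and reference agents tested at 3 μM. Four to five independent experiments.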

[21] = test system: HL-60; test: Induction of apoptosis in human HL60 cells assessed as intact mitochondria at 5 uM after 72 hrs relative to control; type: functional
[22] = organism: Gallus gallus; test: Antiangiogenic activity in vascular system of fertilized chicken embryo assessed as complete degradation of vascular system after 3 days by CAM assay; type: functional, tissue-based
[23] = test system: 1411HP; test: Antitumor activity against human 1411HP cells xenografted in mouse assessed as swelling of tumor at 30 mg/kg, ip after 24 hrs; type: functional, organism-based; design: dose 30 mg/kg; in short: as §2
[24] = organism: Gallus gallus; test: Antiangiogenic activity in vascular system of fertilized chicken embryo assessed as vessel shrinkage after 24 hrs by CAM assay; type: functional, tissue-based
[25] = test system: HL-60; test: Induction of apoptosis in human HL60 cells at 10 uM after 16 hrs by TUNEL assay; type: functional
[26] = test system: 1411HP; test: Antitumor activity against human 1411HP cells xenografted in mouse assessed as slow regrowth of tumor at 30 mg/kg, ip single dose

Compound	IC50 [1] [nM]	IC50 [2] [nM]	IC50 [3] [nM]	IC50 [4] [nM]	IC50 [5] [nM]	Activity [7] [%]	Activity [10] [%]	Activity [13] [%]	Activity [21] [%]	also measured
COc1ccc(/C=C\c2cc(OC)c(OC)c(OC)c2)cc1O [COMBRETASTATIN A4]	3600	500	0.1	18	0.4	–	–	–	–	–
COc1ccc(-c2c(-c3cc(Cl)c(OC)c(OC)c3)ncn2C)cc1N.Cl.Cl	0.06	320	0.2	62	400	4.4	1.8	80	65	Activity [6]: Active; Activity [8]: Active; Activity [9]: Non-toxic; IC50 [11]: 30 nM; Activity [12]: Non-toxic; IC50 [14]: 60 nM; Activity [15]: Non-toxic; Activity [16]: Active; Activity [17]: Non-toxic; Activity [18]: Active; Activity [19]: Active; inhibition [20]: tde; Activity [22]: Active; Activity [23]: Active; Activity [24]: Active; Activity [25]: 60%
COc1ccc(-c2c(-c3cc(Br)c(OC)c(OC)c3)ncn2C)cc1F.Cl	510	–	9700	66	–	3.9	1.4	89	60	–
COc1cc(-c2ncn(C)c2-c2ccc(N(C)C)cc2)cc(Cl)c1OC.Cl	0.2	–	0.02	2300	–	6	2.4	80	61	–
COc1ccc(-c2ocnc2-c2cc(N)c(OC)c(OC)c2)cc1N.Cl	57	1.23	3.8	2	0.01	3.5	1.5	85	62	Activity [22]: inactive; Activity [24]: inactive; Activity [25]: 60%
COc1ccc(-c2c(-c3cc(Br)c(OC)c(OC)c3)ncn2C)cc1N.Cl.Cl	0.02	340	0.1	6.4	200	3.8	1.5	80	66	Activity [6]: Active; IC50 [11]: 22 nM; IC50 [14]: 54 nM; Activity [26]: Active; inhibition [20]: tde; Activity [22]: inactive; Activity [23]: Active; Activity [24]: inactive; Activity [25]: 60%
COc1cc(-c2ncn(C)c2-c2ccc(N(C)C)cc2)cc(Br)c1OC.Cl	4.3	–	0.2	860	–	6.7	1.6	82	63	–
COc1ccc(-c2c(-c3cc(OC)c(OC)c(OC)c3)ncn2C)cc1N	64	> 10000	> 100000	> 100000	300	1.5	2.2	87	74	–
COc1ccc(-c2c(-c3cc(N)c(OC)c(OC)c3)ncn2C)cc1F.Cl	> 50000	–	> 10000	> 10000	–	1.4	1.2	98	90	–
COc1ccc(-c2c(-c3cc(Cl)c(OC)c(OC)c3)ncn2C)cc1F.Cl	530	–	> 10000	400	–	4.8	1.6	84	55	–
COc1ccc(-c2c(-c3cc(N)c(OC)c(OC)c3)ncn2C)cc1O.Cl	> 100000	–	4600	2800	–	1.8	1.1	94	76	–
COc1cc(-c2ncoc2-c2ccc(N(C)C)cc2)cc(N)c1OC.Cl	> 15000	–	0.9	110	–	3.3	1.4	82	62	–
COc1cc(-c2ncn(C)c2-c2ccc3c(Cl)cn(C)c3c2)cc(N)c1OC.Cl	14	3.8	0.04	3100	160	6.4	1.6	77	60	–
